Results on 29 compounds are retold here after ChEMBL document CHEMBL4184136, “α-Glucosidase Inhibitory and Cytotoxic Taxane Diterpenoids from the Stem Bark of Taxus wallichiana” (J Nat Prod, 2017).

By IC50 is commonly meant the concentration at which inhibition is half-maximal.

Where only a bound is given, the exact number is not on record here.

Experiment [1] in a line: Inhibition of Saccharomyces cerevisiae alpha-glucosidase using p-nitrophenyl-alpha-D-glucopyranoside substrate incubated for 30 mins. Put shortly: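 Sample solution received 3 mM p-nitrophenyl-α-D-glucopyranoside and 0.2 U/mL α-glucosidase (stock levels) in 0.01 M phosphate buffer pH 7.0, incubated at 37 °C for 30 min. Stopped with 0.1 M Na2CO3; p-nitrophenol release read at 401 nm. IC50 is the concentration giving 50% inhibition of enzyme activity; acarbose as positive control.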

Another experiment deals with HeLa. In words: Cytotoxicity against human HeLa cells assessed as reduction in cell viability incubated for 72 hrs by WST-8 dye based assay. The experiment is classed as functional. Put shortly:
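HeLa cells kept in DMEM with 10% FBS, 0.1% NaHCO3 and 1% antibiotic-antimycotic. Cells seeded at 2 × 10^3/well and grown 24 h at 37 °C in humidified 5% CO2. Washed with PBS, then exposed to serially diluted samples in DMEM for 72 h. Washed twice, given DMEM with 10% WST-8 for 3 h, A450 read; viability from mean of three wells; IC50.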
For orientation: Tetrazolium dyes change colour on reduction, which living cells bring about.

In a further experiment the test system is Saccharomyces cerevisiae. As to the kind of experiment: Potency index, ratio of IC50 for Acarbose to IC50 for test compound for inhibition of Saccharomyces cerevisiae alpha-glucosidase using p-nitrophenyl-alpha-D-glucopyranoside substrate incubated for 30 mins.

In the case of `CO[C@H]1O[C@H]2[C@@H]3[C@@H]1[C@@H](O)C[C@H](O)[C@@]3(C)[C@@H](O)[C@H](OC(C)=O)C1=C(C)[C@@H](OC(C)=O)C[C@]2(O)C1(C)C`, the IC50 in experiment [1] is 97.5 µM; in the experiment with HeLa, greater than 10 µM. The corresponding values for `CC(=O)O[C@@]12CO[C@@H]1C[C@H](O[C@@H]1OC[C@@H](O)[C@H](O)[C@H]1O)[C@@]1(C)C(=O)C(=O)C3=C(C)CC[C@@]3(C(C)(C)OC(=O)c3ccccc3)[C@@H](O)[C@H]21` are 83.6 µM and 4.9 µM. The corresponding values for `CCCCCC(=O)N[C@@H](c1ccccc1)[C@@H](O)C(=O)O[C@H]1C[C@@]2(O)[C@@H](OC(=O)c3ccccc3)[C@@H]3[C@]4(OC(C)=O)CO[C@@H]4C[C@H](O[C@@H]4OC[C@@H](O)[C@H](O)[C@H]4O)[C@@]3(C)C(=O)[C@H](OC(C)=O)C(=C1C)C2(C)C` are 94.1 µM and 0.0015 µM. For `C=C1[C@@H](OC(C)=O)CC[C@@]2(C)C[C@H](OC(C)=O)C3=C(C)C[C@H](OC(=O)C(C)C(C)O)[C@@H]([C@@H](OC(C)=O)[C@H]12)C3(C)C` (some centres undefined) the same measures were 194 µM and greater than 10 µM. As to `C=C1[C@@H](OC(=O)/C=C/c2ccccc2)C[C@H](OC(C)=O)[C@]2(C)[C@@H]1C[C@@H]1C[C@H](O)C(C)=C([C@@H](OC(C)=O)[C@@H]2OC(C)=O)C1(C)C` [TAXEZOPIDINE H], the IC50 in experiment [1] was 15 µM; in the experiment on HeLa it was greater than 10 µM.

`CCCCCC(=O)N[C@@H](c1ccccc1)[C@@H](O)C(=O)O[C@H]1C[C@@]2(O)[C@@H](OC(=O)c3ccccc3)[C@@H]3[C@]4(OC(C)=O)CO[C@@H]4C[C@H](O[C@@H]4OC[C@@H](O)[C@H](O)[C@H]4O)[C@@]3(C)C(=O)[C@H](O)C(=C1C)C2(C)C`: the figures for the IC50 (in experiment [1]; in the experiment with HeLa) were 86.9 µM and 0.05 µM, respectively. For `CC(=O)O[C@@]12CO[C@@H]1C[C@@H](O)[C@@]1(C)C(=O)[C@H](O)C3=C(C)[C@@H](OC(=O)[C@H](O)[C@@H](NC(=O)c4ccccc4)c4ccccc4)C[C@@](O)([C@@H](OC(=O)c4ccccc4)[C@H]21)C3(C)C` the same measures were 48.8 µM and 8.5e-05 µM. The corresponding values for `CC(=O)O[C@@]12CO[C@@H]1C[C@H](O)[C@@]1(C)C(=O)[C@H](O)C3=C(C)[C@@H](OC(=O)[C@H](O)[C@@H](NC(=O)c4ccccc4)c4ccccc4)C[C@@](O)([C@@H](OC(=O)c4ccccc4)[C@H]21)C3(C)C` are greater than 250 µM and 0.00075 µM. Consider `C=C1[C@@H]2[C@H](OC(C)=O)[C@@H]3CC(=O)[C@@]4(C)OC[C@@]3(C)[C@@]4(O)[C@@H](OC(C)=O)[C@H](OC(C)=O)[C@]2(COC(=O)c2ccccc2)[C@@H](OC(C)=O)C[C@@H]1O`, for which the IC50 in experiment [1] is greater than 250 µM; in the experiment with HeLa it was greater than 10 µM. In turn, `C=C1[C@@H](OC(=O)/C=C/c2ccccc2)C[C@H](OC(C)=O)[C@@]2(C)[C@@H](OC(C)=O)[C@H](OC(C)=O)C3=C(C)C(=O)C[C@@H]([C@@H](OC(C)=O)[C@H]12)C3(C)C` yielded an IC50 in experiment [1] of 111 µM.

`COc1cc(C[C@H]2COC(=O)[C@@H]2Cc2ccc(O)c(OC)c2)ccc1O` [MATAIRESINOL] returned an IC50 in experiment [1] of 46.5 µM. As for `CC(=O)O[C@@]12CO[C@@H]1C[C@H](O)[C@@]1(C)C(=O)[C@H](O)C3=C(C)C(=O)C[C@@](O)([C@@H](OC(=O)c4ccccc4)[C@H]21)C3(C)C`, the IC50 was greater than 250 µM in experiment [1] and greater than 10 µM in the experiment with HeLa. `C=C1[C@@H](O)CC[C@@]2(C)C[C@H](OC)C3=C(C)C[C@H](OC(=O)C(C)C(C)O)[C@@H]([C@@H](OC(C)=O)[C@H]12)C3(C)C` (some centres undefined) registered an IC50 in experiment [1] of 113 µM.

For the compound `CC=C(C)C(=O)N[C@@H](c1ccccc1)[C@@H](O)C(=O)O[C@H]1C[C@@]2(O)[C@@H](OC(=O)c3ccccc3)[C@@H]3[C@]4(OC(C)=O)CO[C@@H]4C[C@H](O[C@@H]4OC[C@@H](O)[C@H](O)[C@H]4O)[C@@]3(C)C(=O)[C@H](OC(C)=O)C(=C1C)C2(C)C`, the IC50 was greater than 250 µM in experiment [1] and 0.14 µM with HeLa.

`CC(=O)O[C@H]1C(=O)[C@@]2(C)[C@H]([C@H](OC(=O)c3ccccc3)[C@]3(O)C[C@H](OC(=O)[C@H](O)[C@@H](NC(=O)c4ccccc4)c4ccccc4)C(C)=C1C3(C)C)[C@]1(OC(C)=O)CO[C@@H]1C[C@@H]2O` [PACLITAXEL] gave a half-inhibitory concentration (IC50) in experiment [1] greater than 250 µM.

Regarding `C[C@H]1O[C@H](O[C@H]2[C@H](O)[C@@H](O)[C@@H](O[C@H]3[C@H](O)[C@@H](O)C(O)O[C@@H]3CO)O[C@@H]2CO)[C@H](O)[C@@H](O)[C@@H]1N[C@H]1C=C(CO)[C@@H](O)[C@H](O)[C@H]1O` (some centres undefined) [ACARBOSE], it took 215 µM to reach half-maximal inhibition in experiment [1] (IC50). The compound `C=C1[C@@H](OC(C)=O)CC[C@@]2(C)C[C@H](OC)C3=C(C)C[C@H](OC(C)=O)[C@@H]([C@@H](OC(C)=O)[C@H]12)C3(C)C` came in with an IC50 in experiment [1] of 31.8 µM. `CC(C)CC[C@@H](O)[C@](C)(O)[C@H]1CC[C@@]2(O)C3=CC(=O)[C@@H]4C[C@@H](O)[C@@H](O)C[C@]4(C)[C@H]3CC[C@]12C` [PONASTERONE A]: the IC50 in experiment [1] was 115 µM; in the experiment on HeLa, greater than 10 µM. Take `C/C=C(\C)C(=O)N[C@@H](c1ccccc1)[C@@H](O)C(=O)O[C@H]1C[C@@]2(O)[C@@H](OC(=O)c3ccccc3)[C@@H]3[C@]4(OC(C)=O)CO[C@@H]4C[C@H](O[C@@H]4OC[C@@H](O)[C@H](O)[C@H]4O)[C@@]3(C)C(=O)C(=O)C(=C1C)C2(C)C`: the IC50 in experiment [1] amounted to 142 µM.

Regarding `C=C1[C@@H](OC(=O)/C=C/c2ccccc2)C[C@H](OC(C)=O)[C@]2(C)[C@@H]1C[C@@H]1C[C@H](OC(C)=O)C(C)=C([C@@H](OC(C)=O)[C@@H]2OC(C)=O)C1(C)C`, the IC50 in experiment [1] worked out at 38 µM; with HeLa, 5.7 µM.

In experiment [1], `CC1(C)CC[C@]2(C(=O)O)CC[C@]3(C)C(=CC[C@@H]4[C@@]5(C)CC[C@H](O)C(C)(C)[C@@H]5CC[C@]43C)[C@@H]2C1` [OLEANOLIC_ACID] gave an IC50 of 87.2 µM.

Turning to `CCCCCCCCC/C=C\CC/C=C/[C@@H](O)[C@H](CO[C@@H]1O[C@H](CO)[C@@H](O)[C@H](O)[C@H]1O)NC(=O)[C@H](O)CCCCCCCCCCCCC`, the IC50 in experiment [1] was greater than 250 µM; in the experiment with HeLa, greater than 10 µM.

The compound `CC(=O)O[C@H]1C(=O)[C@]2(C)[C@H](O)C[C@H]3OC[C@@]3(OC(C)=O)[C@H]2[C@H](OC(=O)c2ccccc2)[C@]2(O)C[C@H](OC(=O)[C@H](O)[C@@H](NC(=O)c3ccccc3)c3ccccc3)C(C)=C1C2(C)C` came in with an IC50 in experiment [1] of 42.7 µM.

In the case of `C=C1[C@H]2C[C@]34CC=C(C)C3[C@@H](OC4(C)C)[C@H](OC(C)=O)[C@]2(C)[C@@H](OC(C)=O)C[C@@H]1O` (some centres undefined), the IC50 was 88.5 µM in experiment [1] and greater than 10 µM in the experiment on HeLa. For `COc1cc(C[C@@H]2COC(=O)[C@H]2Cc2ccc(O)c(OC)c2)ccc1O` the same measures were 175 µM and greater than 10 µM. For `C=C1[C@@H](O)C[C@H](OC(C)=O)[C@@]2(C)[C@@H](OC(C)=O)[C@H](OC(C)=O)C3=C(C)C(=O)C[C@@H]([C@@H](OC(C)=O)[C@H]12)C3(C)C` the same measures were greater than 250 µM and greater than 10 µM. In experiment [1], `C=C1[C@@H](OC(C)=O)CC[C@@]2(C)C[C@H](OC)C3=C(C)C[C@H](OC(=O)C(C)C(C)O)[C@@H]([C@@H](OC(C)=O)[C@H]12)C3(C)C` (some centres undefined) showed an IC50 of 3.6 µM. Moreover, the Ratio IC50 in the experiment with Saccharomyces cerevisiae came out at 60. As to `COc1cc([C@H]2c3cc(O)c(OC)cc3C[C@H]3C(=O)OC[C@H]23)ccc1O` [ALPHA-CONIDENDRIN], the IC50 in experiment [1] was 194 µM; in the experiment on HeLa, greater than 10 µM. The corresponding values for `C=C1[C@@H](O)C[C@H](OC(C)=O)[C@@]2(C)[C@@H](OC(C)=O)[C@H](OC(C)=O)C3=C(C)C(=O)C[C@@H]([C@@H](O)[C@H]12)C3(C)C` are greater than 250 µM and greater than 10 µM.
